Activity calls are given as the source filed them.
How the values were obtained:
Mus musculus [1] = assay: Anticonvulsant activity in albino CD-1 mouse assessed as protection against subcutaneous pentylenetetrazole-induced seizure at 30 to 300 mg/kg, ip measured after 2.0 hrs; type: functional
In short: (§1)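 Male CD-1 mice given compound i.p. (0.5% methylcellulose suspension) at 30, 100, 300 mg/kg, four per group; pentylenetetrazole 85 mg/kg s.c. at 0.5 or 2 h. Absence of clonic convulsions (≥5 s) over 30 min observation counts as protection. Minimum active dose reported.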

Mus musculus [2] = assay: Antinociceptive activity in albino CD-1 mouse assessed as reduction in licking and biting time during phase 2 at 97.51 mg/kg, ip administered 30 mins prior to formalin challenge measured between 15.0 to 20.0 mins relative to control; type: functional; set-up: scale not given: the % may be the effect or the level left
Rattus norvegicus = organism: Rattus norvegicus; assay: Displacement of [3H]BTX from voltage-sensitive sodium channel site2 in rat cerebral cortex at 100 uM measured after 60.0 mins by scintillation counting; type: tissue-based
Mus musculus [3] = assay: Antinociceptive activity in albino CD-1 mouse assessed as reduction in licking and biting time during phase 2 at 97.51 mg/kg, ip administered 30 mins prior to formalin challenge measured between 20.0 to 25.0 mins relative to control; type: functional; set-up: scale not given: the % may be the effect or the level left
Mus musculus [4] = assay: Anticonvulsant activity in ip dosed albino CD-1 mouse assessed as protection against maximal electroshock-induced seizure measured as time to peak effect; type: functional
In short: (§2)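 Quantitative work at time of peak effect previously estimated in screening; groups of six mice given various i.p. doses until ≥3 points within 10–90% seizure protection (MES or scPTZ) or minimal motor impairment on rotarod (10 rpm, failure to hold ≥1 min).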

Salmonella typhimurium [5] = assay: Mutagenic activity in Salmonella typhimurium TA100 assessed as mutagenicity index at 40 ng/ml by Ames test; type: toxicity, organism-based; conditions: salmonella enterica subsp. enterica serovar typhimurium
In short: (§3)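 Ames TA100 liquid pre-incubation (minimal medium, 37 °C) and V. harveyi assay (BOSS medium, 30 °C); test at 40 ng/ml, triplicate. Mutagenic index = induced revertants / spontaneous revertants (DMSO control); M.I. ≥2 considered mutagenic.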

[6] = Neurotoxicity in ip dosed albino CD-1 mouse assessed as motor impairment by rotarod test; type: toxicity, organism-based; conditions: in vivo; in short: as §2
Mus musculus [7] = assay: Antinociceptive activity in albino CD-1 mouse assessed as reduction in licking and biting time during phase 2 at 97.51 mg/kg, ip administered 30 mins prior to formalin challenge measured between 15.0 to 30.0 mins relative to control; type: functional; set-up: scale not given: the % may be the effect or the level left
Vibrio harveyi [8] = assay: Antimutagenic activity in Vibrio harveyi BB7XM assessed as inhibition of nitroquinoline-N-oxide-induced revertant colonies; type: functional
In short: (§4)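 Revertants induced by 4-nitroquinoline-N-oxide (final 40 ng/ml) with versus without test compound; TA100 at 37 °C, V. harveyi strains at 30 °C in BOSS medium. Three independent repetitions; inhibition % = 100 − (R1/R2 × 100); 25–40% moderate, ≥40% strong.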

Mus musculus [9] = assay: Anticonvulsant activity in albino CD-1 mouse assessed as protection against subcutaneous pentylenetetrazole-induced seizure at 30 to 300 mg/kg, ip measured after 0.5 hrs; type: functional; in short: as §1
Mus musculus [10] = assay: Anticonvulsant activity in ip dosed albino CD-1 mouse assessed as protection against maximal electroshock-induced seizure; type: functional; conditions: CD-1, ip; in short: as §2
Mus musculus [11] = assay: Anticonvulsant activity in albino CD-1 mouse assessed as protection against maximal electroshock-induced seizure at 30 to 300 mg/kg, ip measured after 0.5 hrs; type: functional; conditions: CD-1, ip, read-out: MED
In short: (§5)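 Male CD-1 mice (16–26 g), compound suspended in 0.5% methylcellulose/water, i.p. at 30, 100, 300 mg/kg; four mice per group, each used once. Electroconvulsion by electrical stimulus 0.2 s at 50 Hz; protection scored at 0.5 and 2 h. Value is minimum dose showing activity.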

Mus musculus [12] = assay: Neurotoxicity in albino CD-1 mouse assessed as motor impairment at 30 to 300 mg/kg mg/kg, ip measured after 0.5 hrs by rotarod test; type: toxicity, organism-based; conditions: in vivo
In short: (§6)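 Rotarod in male CD-1 mice at 0.5 and 2 h after i.p. 30, 100 or 300 mg/kg (methylcellulose suspension); motor impairment = inability to keep balance on rod turning at 10 rpm for at least 1 min. Minimum neurotoxic dose reported.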

Vibrio harveyi [13] = assay: Antimutagenic activity in Vibrio harveyi BB7 assessed as inhibition of nitroquinoline-N-oxide-induced revertant colonies; type: functional; in short: as §4
Mus musculus [14] = assay: Anticonvulsant activity in albino CD-1 mouse assessed as protection against maximal electroshock-induced seizure at 30 to 300 mg/kg, ip measured after 2.0 hrs; type: functional; conditions: for minimal effective dose: CD-1, ip, read-out: MED; in short: as §5
Mus musculus [15] = assay: Antinociceptive activity in albino CD-1 mouse assessed as reduction in licking and biting time during phase 1 at 97.51 mg/kg, ip administered 30 mins prior to formalin challenge relative to control; type: functional; set-up: scale not given: the % may be the effect or the level left
Mus musculus [16] = assay: Anticonvulsant activity in ip dosed albino CD-1 mouse assessed as protection against subcutaneous pentylenetetrazole-induced seizure measured as time to peak effect; type: functional; in short: as §2
Mus musculus [17] = assay: Antinociceptive activity in albino CD-1 mouse assessed as reduction in licking and biting time during phase 2 at 97.51 mg/kg, ip administered 30 mins prior to formalin challenge measured between 25.0 to 30.0 mins relative to control; type: functional; set-up: scale not given: the % may be the effect or the level left
Vibrio harveyi [18] = assay: Mutagenic activity in Vibrio harveyi BB7 assessed as mutagenicity index at 40 ng/ml; type: organism-based; conditions: in vivo; in short: as §3
Mus musculus [19] = assay: Neurotoxicity in albino CD-1 mouse assessed as motor impairment at 30 to 300 mg/kg mg/kg, ip measured after 2 hrs by rotarod test; type: toxicity, organism-based; conditions: in vivo; in short: as §6
[20] = Protective index, ratio of TD50 for neurotoxicity in ip dosed albino CD-1 mouse to ED50 for anticonvulsant activity in ip dosed maximal electoshock-induced seizure albino CD-1 mouse model; type: toxicity, organism-based; conditions: in vivo, read-out: Ratio TD50/ED50
In short: (§7)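 Protective index computed as TD50 (rotarod) divided by ED50 (MES or scPTZ), both from probit analysis on groups of six i.p.-dosed mice.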

Salmonella typhimurium [21] = assay: Antimutagenic activity in Salmonella typhimurium TA100 assessed as inhibition of nitroquinoline-N-oxide-induced revertant colonies by Ames test; type: functional, Salmonella enterica subsp. enterica serovar Typhimurium; in short: as §4
Mus musculus [22] = assay: Anticonvulsant activity in ip dosed albino CD-1 mouse assessed as protection against 6 Hz current-induced seizure measured after 2.0 hrs; type: functional
In short: (§8)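 6-Hz psychomotor test: corneal stimulation 32 mA, 0.2 ms monopolar rectangular pulses at 6 Hz for 3 s, mice restrained then released to observation cage. Protected if normal exploratory behaviour resumes within 10 s. Doses 30, 100, 300 mg/kg i.p.; read at 0.5 and 2 h; minimum active dose.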

Mus musculus [23] = assay: Neurotoxicity in albino CD-1 mouse assessed as motor performance by measuring time spent in chimney at 97.51 mg/kg, ip administered 30 mins prior to chimney test (reference value: 6.29 +/- 2.48 sec); type: toxicity, organism-based; conditions: in vivo
Vibrio harveyi [24] = assay: Mutagenic activity in Vibrio harveyi BB7XM assessed as mutagenicity index at 40 ng/ml; type: organism-based; conditions: in vivo; in short: as §3
Mus musculus [25] = assay: Anticonvulsant activity in ip dosed albino CD-1 mouse assessed as protection against 6 Hz current-induced seizure measured after 0.5 hrs; type: functional; conditions: CD-1, ip, read-out: MED; in short: as §8
Mus musculus [26] = assay: Anticonvulsant activity in ip dosed albino CD-1 mouse assessed as protection against subcutaneous pentylenetetrazole-induced seizure; type: functional; in short: as §2
Mus musculus [27] = assay: Antinociceptive activity in albino CD-1 mouse assessed as reduction in licking and biting time during phase 2 at 114.68 mg/kg, ip administered 30 mins prior to formalin challenge measured between 15.0 to 30.0 mins relative to control; type: functional; set-up: scale not given: the % may be the effect or the level left
Mus musculus [28] = assay: Antinociceptive activity in albino CD-1 mouse assessed as reduction in licking and biting time during phase 2 at 114.68 mg/kg, ip administered 30 mins prior to formalin challenge measured between 15.0 to 20.0 mins relative to control; type: functional; set-up: scale not given: the % may be the effect or the level left
[29] = Protective index, ratio of TD50 for neurotoxicity in ip dosed albino CD-1 mouse to ED50 for anticonvulsant activity in ip dosed subcutaneous pentylenetetrazole-induced seizure albino CD-1 mouse model; type: toxicity, organism-based; conditions: in vivo, read-out: Ratio TD50/ED50; in short: as §7
Mus musculus [30] = assay: Antinociceptive activity in albino CD-1 mouse assessed as reduction in licking and biting time during phase 1 at 114.68 mg/kg, ip administered 30 mins prior to formalin challenge relative to control; type: functional; set-up: scale not given: the % may be the effect or the level left
Mus musculus [31] = assay: Neurotoxicity in albino CD-1 mouse assessed as motor performance by measuring time spent in chimney at 114.68 mg/kg, ip administered 30 mins prior to chimney test (reference value: 6.29 +/- 2.48 sec); type: toxicity, organism-based; conditions: in vivo
Mus musculus [32] = assay: Antinociceptive activity in albino CD-1 mouse assessed as reduction in licking and biting time during phase 2 at 114.68 mg/kg, ip administered 30 mins prior to formalin challenge measured between 25.0 to 30.0 mins relative to control; type: functional; set-up: scale not given: the % may be the effect or the level left
Mus musculus [33] = assay: Antinociceptive activity in albino CD-1 mouse assessed as reduction in licking and biting time during phase 1 at 104.11 mg/kg, ip administered 2.0 hrs prior to formalin challenge relative to control; type: functional; set-up: scale not given: the % may be the effect or the level left
Mus musculus [34] = assay: Neurotoxicity in albino CD-1 mouse assessed as motor performance by measuring time spent in chimney at 104.11 mg/kg, ip administered 2.0 hrs prior to chimney test (reference value: 6.29 +/- 2.48 sec); type: toxicity, organism-based; conditions: in vivo
Mus musculus [35] = assay: Antinociceptive activity in albino CD-1 mouse assessed as reduction in licking and biting time during phase 2 at 104.11 mg/kg, ip administered 2.0 hrs prior to formalin challenge measured between 15.0 to 30.0 mins relative to control; type: functional; set-up: scale not given: the % may be the effect or the level left
Mus musculus [36] = assay: Antinociceptive activity in albino CD-1 mouse assessed as reduction in licking and biting time during phase 2 at 104.11 mg/kg, ip administered 2.0 hrs prior to formalin challenge measured between 15.0 to 20.0 mins relative to control; type: functional; set-up: scale not given: the % may be the effect or the level left
Mus musculus [37] = assay: Antinociceptive activity in albino CD-1 mouse assessed as reduction in licking and biting time during phase 2 at 104.11 mg/kg, ip administered 2.0 hrs prior to formalin challenge measured between 20.0 to 25.0 mins relative to control; type: functional; set-up: scale not given: the % may be the effect or the level left

| inhibition (Rattus norvegicus) | Compound | MED (Mus musculus [1]) | Time (Mus musculus [4]) | TD50 [6] | MED (Mus musculus [9]) | ED50 (Mus musculus [10]) | minimal effective dose (Mus musculus [11]) | MTC (Mus musculus [12]) | minimal effective dose (Mus musculus [14]) | Time (Mus musculus [16]) | MTC (Mus musculus [19]) | selectivity ratio [20] | minimal effective dose (Mus musculus [25]) | further results |
| --- | --- | --- | --- | --- | --- | --- | --- | --- | --- | --- | --- | --- | --- | --- |
| 44.6% | COc1ccccc1N1CCN(C(=O)CN2C(=O)CC(C)(c3ccccc3)C2=O)CC1 (stereo not drawn) | inactive | 0.5 h | 240 mg/kg | inactive | 97.5 mg/kg | 100 mg/kg | 300 mg/kg | 300 mg/kg | 0.5 h | 300 mg/kg | 2.46 | 100 mg/kg | Activity (Mus musculus [2]): 100%; Activity (Mus musculus [3]): 100%; Activity_index (Salmonella typhimurium [5]): 0.6; Activity (Mus musculus [7]): 99.3%; inhibition (INH) (Vibrio harveyi [8]): 51%; inhibition (INH) (Vibrio harveyi [13]): 45%; Activity (Mus musculus [15]): 85.5%; Activity (Mus musculus [17]): 98%; Activity_index (Vibrio harveyi [18]): 1.2; inhibition (INH) (Salmonella typhimurium [21]): 42%; MED (Mus musculus [22]): inactive; Time (Mus musculus [23]): 8.43 s; Activity_index (Vibrio harveyi [24]): 0.9 |
| 56.1% | CC1(c2ccccc2)CC(=O)N(CC(=O)N2CCN(c3ccccc3F)CC2)C1=O (stereo not drawn) |  | 0.5 h | 302 mg/kg |  | 115 mg/kg | 100 mg/kg | 300 mg/kg |  | 0.5 h | 300 mg/kg | 2.64 |  | minimal effective dose (Mus musculus [1]; CD-1, 2 h, read-out: MED): 300 mg/kg; ED50 (Mus musculus [26]): 97.1 mg/kg; Activity (Mus musculus [27]): 87.1%; minimal effective dose (Mus musculus [9]; CD-1, 0.5 h, read-out: MED): 100 mg/kg; MED (Mus musculus [14]): inactive; Activity (Mus musculus [28]): 98%; selectivity ratio [29]: 3.11; Activity (Mus musculus [30]): 73.3%; Time (Mus musculus [31]): 6.5 s; Activity (Mus musculus [32]): 81% |
|  | CC1(c2ccccc2)CC(=O)N(CC(=O)N2CCN(c3ccc(F)cc3)CC2)C1=O (stereo not drawn) | inactive | 2 h | 248 mg/kg | inactive | 104 mg/kg | 100 mg/kg | 300 mg/kg | 100 mg/kg | 2 h | 300 mg/kg | 2.37 | 300 mg/kg | Activity (Mus musculus [33]): 60%; Time (Mus musculus [34]): 6.14 s; Activity (Mus musculus [35]): 82.3%; Activity (Mus musculus [36]): 95%; Activity (Mus musculus [37]): 95%; minimal effective dose (Mus musculus [22]; CD-1, ip, read-out: MED): 300 mg/kg |

Reference: ChEMBL document CHEMBL3616366, “Design, synthesis and biological activity of new amides derived from 3-methyl-3-phenyl-2,5-dioxo-pyrrolidin-1-yl-acetic acid” (Eur J Med Chem, 2015)
